Experimental data from different studies.
Each line is one published result; the experiments were not run side by side. Converted amounts (≈) assume the structure as drawn.

Structure (SMILES)	tested on	test	test system	setting	quantity	result
Cc1cc(F)cc(C)c1NC(=N)CC(O)c1cc2c(F)cc(F)cc2c2cc(C(F)(F)F)ccc12 (stereo not drawn)	HepG2	cell growth or viability, neutral red	–	24 h	IC50	6.3 µM
Cc1cccc(NC(=O)c2sc3nc(-c4cccs4)cc(C(F)(F)F)c3c2N)c1C	HepG2	cell growth or viability	–	72 h	IC50	> 100 µM
O=c1c2ccccc2[se]n1-c1ccccc1	Trypanosoma cruzi	parasite growth	Vero	72 h, intracellular, amastigote	EC50	3.72 µM
COCCC(c1cccnc1)n1c(=S)[nH]c2ccc(Cl)cc2c1=O (stereo not drawn)	Mycobacterium tuberculosis	microbial growth	H37RV	–	MIC90	> 100 µM
COc1ccc(-c2cc(C(F)(F)F)c3c(N)c(C(=O)Nc4cccc(C)c4C)sc3n2)cc1OC	Mycobacterium tuberculosis	microbial growth	H37RV	–	IC50	> 100 µM
O=c1[nH]c2cc(CO)c(Cl)cc2c(=O)n1Cc1cccnc1	Mycobacterium tuberculosis	microbial growth	H37RV	–	MIC90	> 100 µM
Cc1c(F)cccc1NC(=N)CC(O)c1cc2c(F)cc(F)cc2c2cc(C(F)(F)F)ccc12 (stereo not drawn)	HepG2	cell growth or viability, neutral red	–	24 h	IC50	11.3 µM
CC(C)C(=O)OCc1cc2[nH]c(=S)n(Cc3cncc(C(N)=S)c3)c(=O)c2cc1Cl	Mycobacterium tuberculosis	microbial growth	H37RV	–	MIC90	18 µM (≈ 8.33 µg/mL)
COc1ccc(-c2cc(C(F)(F)F)c3c(N)c(C(=O)Nc4c(C)cccc4C)sc3n2)cc1	HepG2	cell growth or viability	–	72 h	IC50	> 100 µM
N=C(CC(O)c1cc2c(F)cc(F)cc2c2cc(C(F)(F)F)ccc12)N1CCC(F)(F)CC1 (stereo not drawn)	HepG2	cell growth or viability, neutral red	–	24 h	IC50	15.7 µM
Nc1c(C(=O)NCc2ccccc2)sc2nc(-c3ccccc3)ccc12	HepG2	cell growth or viability	–	72 h	IC50	> 100 µM
O=c1c2cc(Cl)ccc2[nH]c(=S)n1Cc1ccc(-c2ccccc2)nc1	Mycobacterium tuberculosis	microbial growth	H37RV	–	MIC90	> 100 µM
N=C(CC(O)c1cc2c(F)cc(F)cc2c2cc(C(F)(F)F)ccc12)NC1CC(F)(F)C1 (stereo not drawn)	HepG2	cell growth or viability, neutral red	–	24 h	IC50	7.2 µM
NC(=O)c1cncc(Cn2c(=S)[nH]c3cc(CO)c(Cl)cc3c2=O)c1	Mycobacterium tuberculosis	microbial growth	H37RV	–	MIC90	17.2 µM (≈ 6.48 µg/mL)
COc1ccc(-c2cc(C(F)(F)F)c3c(N)c(C(=O)N4CCCCC4)sc3n2)cc1	HepG2	cell growth or viability	–	72 h	IC50	> 100 µM
